# In ChEMBL document CHEMBL1124214, “Synthesis, binding studies, and structure-activity relationships of 1-aryl-and 2-aryl[1]benzopyranopyrazol-4-ones, central benzodiazepine receptor ligands” (J Med Chem, 1988):
# Species: Bos taurus
# Assay: Percentage inhibition of [3H]flunitrazepam binding to benzodiazepine receptor of bovine brain membrane at 34 uM
# Method in brief: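 Specific [3H]flunitrazepam binding (0.6 nM) to bovine brain membranes, 90 min at 0 °C in 50 mM Tris-HCl, triplicate incubations; test compound at 34 μM, EtOH vehicle unless noted. Filtration through GF/B, scintillation counting; 10 μM diazepam defines nonspecific binding. Percent inhibition as mean ± SEM of five determinations.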
row,SMILES,inhibition [%]
1,O=c1oc2ccccc2c2c1c(-c1ccccc1)nn2-c1ccccc1,34
2,Cc1nn(-c2ccccc2Cl)c2c1c(=O)oc1ccccc12,34

# Molecular target: GABA-A receptor; anion channel
# Assay: Inhibition of [3H]flunitrazepam binding to benzodiazepine receptor in bovine brain membrane
# Format: cell membranes, Bos taurus
# Method in brief: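 Bovine brain membranes (0.4-0.5 mg protein) incubated in triplicate with 0.6 nM [3H]flunitrazepam, 90 min at 0 °C, 50 mM Tris-HCl; compounds in EtOH unless noted. Rapid GF/B filtration, buffer wash, scintillation counting; nonspecific binding with 10 μM diazepam. IC50 from log-probit plots, mean ± SEM of seven determinations.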
row,SMILES,IC50 [nM]
1,Cc1cc(C)cc(-n2nc(C)c3c(=O)oc4ccccc4c32)c1,65
2,O=c1oc2ccccc2c2c1c(-c1ccccc1)nn2-c1ccccc1,16000
3,Cc1cccc(-n2nc(C)c3c(=O)oc4ccccc4c32)c1,280
4,COc1cccc(-n2nc(C)c3c(=O)oc4ccccc4c32)c1,750
5,Cc1nn(-c2ccc(Cl)cc2)c2c1c(=O)oc1ccccc12,750
6,Cc1nn(-c2cccc([N+](=O)[O-])c2)c2c1c(=O)oc1ccccc12,320
7,Cc1nn(-c2ccccc2Cl)c2c1c(=O)oc1ccccc12,16000
8,COc1ccccc1-n1nc(C)c2c(=O)oc3ccccc3c21,8000
9,Cc1ccccc1-n1nc(C)c2c(=O)oc3ccccc3c21,30000
10,CNC1=Nc2ccc(Cl)cc2C(c2ccccc2)=[N+]([O-])C1 [CHLORDIAZEPOXIDE],790
11,CN1C(=O)CN=C(c2ccccc2)c2cc(Cl)ccc21 [DIAZEPAM],25
12,Cc1ccc(-n2nc(C)c3c(=O)oc4ccccc4c32)cc1,2000
13,Cc1c2c(=O)oc3ccccc3c2nn1-c1cccc(Br)c1,25000
14,Cc1cccc(-n2nc3c(c2C)c(=O)oc2ccccc23)c1,3000
15,Cc1nn(-c2ccccc2)c2c1c(=O)oc1ccccc12,300
16,COc1ccc(-n2nc(C)c3c(=O)oc4ccccc4c32)cc1,700
17,Cc1nn(-c2ccccc2N)c2c1c(=O)oc1ccccc12,630
18,Cc1nn(-c2cccc(Br)c2)c2c1c(=O)oc1ccccc12,100
19,Cc1nn(-c2ccc(N)cc2)c2c1c(=O)oc1ccccc12,1300
20,Cc1c2c(=O)oc3ccccc3c2nn1-c1ccccc1,3100
21,COc1cccc(-n2nc3c(c2C)c(=O)oc2ccccc23)c1,5000
22,Cc1nn(-c2cccc(Cl)c2)c2c1c(=O)oc1ccccc12,90
23,Cc1nn(-c2cccc(N)c2)c2c1c(=O)oc1ccccc12,3400
24,Cc1nn(-c2ccc([N+](=O)[O-])cc2)c2c1c(=O)oc1ccccc12,1000
25,Cc1nn(-c2ccccc2[N+](=O)[O-])c2c1c(=O)oc1ccccc12,43000
